Measured values published in PMC3251632 (Cancer research, 2011).
Entries after “also recorded” stand apart in the source; their conditions may differ.

Assays:
[1] = test system: pancreatic cancer cell lines; assay: Killing capacity in additional pancreatic cancer cell lines in vitro; assay type: cell-based; settings: all cell lines under investigation; supplementary Fig. 3
[2] = molecular target: σ-2 receptor (Homo sapiens, UniProt Q5BJF2); assay: Competitive displacement of fluorescent sigma-2 ligand SW120; assay type: binding, human (CFPAC cells); settings: compared to non-conjugated SV119; CFPAC cells
Chain of σ-2 receptor (Q5BJF2 whole entry): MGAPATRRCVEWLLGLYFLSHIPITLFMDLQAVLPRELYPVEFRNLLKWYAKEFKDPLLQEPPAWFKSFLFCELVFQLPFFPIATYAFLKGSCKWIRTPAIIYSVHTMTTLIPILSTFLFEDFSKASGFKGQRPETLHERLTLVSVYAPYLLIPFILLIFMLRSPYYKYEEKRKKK

[3] = test system: CFPAC tumors; assay: Xenograft CFPAC tumor growth; assay type: in vivo, human tumor in nude mice; settings: daily treatment for one week, CFPAC-bearing nude mice, n = 12 per group
In short: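 Female nu/nu mice, 8–12 weeks old, carried 2 × 10^6 CFPAC cells in the flank. Treatment began ~2 weeks after implantation (mean diameter ~6–7 mm) and was given daily for one week, n = 12 per group. Tumour growth was measured by caliper as mean diameter. Groups were compared by one-tailed Student's t test.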

[4] = test system: Panc02 tumors; assay: In vivo apoptosis in Panc02 tumors; set-up: species or system mouse (C57BL/6); settings: single i.p. dose (S2-Bim 400 μg), next day, n = 3
In short: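 Female C57BL/6 mice, 8–12 weeks old, received 1 × 10^6 Panc02 cells subcutaneously in the right flank. At two weeks (mean tumour diameter ~5 mm) they got a single i.p. dose of 400 μg. Tumours were harvested 24 h later. For TUNEL, tumours were stained directly. For caspase-3, tumours were minced to 1 mm and digested 45 min in RPMI with 1 mg/mL collagenase and 0.1 mg/mL DNase, filtered, ACK-lysed, resuspended in PBS pH 7.4, fixed in 1% paraformaldehyde, and read by flow cytometry for activated caspase-3.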

[5] = test system: Panc02 tumors; assay: Syngeneic Panc02 tumor growth and survival; assay type: in vivo, mouse (C57BL/6); settings: C57BL/6 mice with Panc02 tumors; supplementary Fig. 4
In short: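 Female C57BL/6 mice, 8–12 weeks old, carried 1 × 10^6 Panc02 cells in the flank. Dosing began ~2 weeks after implantation (mean diameter ~6–7 mm): i.p. every other day for two weeks, n = 12 per group. Mice were euthanised at tumour ulceration or a mean diameter of 15 mm. Survival was plotted as Kaplan-Meier curves and compared by log-rank test.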

[6] = test system: Akt; assay: Akt phosphorylation in CFPAC cells; assay type: cell-based, human
[7] = test system: Panc02 cells; assay: Caspase-3 activation; assay type: cell-based, mouse; settings: 10 μM, 24 h, flow cytometry
[8] = SW43 by itself, vs SV119; ref ([24]); cited from earlier work
[9] = ref ([30]–[32]); cited from earlier work

## EIWIAQEARRIGAEFNAYYAR-OH [S2-BimX]
[1]
  potency / response of pancreatic cancer cell lines (in words): virtually no activity in all cell lines tested; also recorded: complete loss of killing activity
[2]
  displacement of SW120 (in words): displaced SW120 in a dose-dependent fashion
[3]
  tumor growth, CFPAC xenograft (in words): somewhat reduced tumor growth rate; also recorded: elicited SV119 baseline activity
[4]
  tumor cell apoptosis (activated caspase-3) in words: only background signals
[5]
  time by which all mice had died: 43 days post tumor inoculation

## LDPKLMKEEQMSQAQLFTRSFDDGL-OH [S2-CTMP-4]
[6]; CFPAC cells, 24 hours post-treatment
  interference with Akt activation (phosphorylation): capable of interfering with Akt activation
[7]
  fold increase in apoptosis (caspase-3 induction) vs SV119 alone: 1.3 fold

## COc1ccc(C)cc1NC(=O)OC1CC2CCCC(C1)N2CCCCCCCCCCN (stereo not drawn) [SW43]
[8]
  cytotoxicity relative to SV119: twice as cytotoxic by itself

## CC1(C)CCC(c2ccc(Cl)cc2)=C(CN2CCN(c3ccc(C(=O)NS(=O)(=O)c4ccc(N[C@H](CCN5CCOCC5)CSc5ccccc5)c(S(=O)(=O)C(F)(F)F)c4)cc3)CC2)C1 [ABT-263]
[9]
  oral bioavailability (in words): orally bioavailable

## CC(C)=CCN1CC[C@]2(C)c3cc(O)ccc3C[C@H]1[C@H]2C [(+)-pentazocine, reference compound]
[2]
  displacement of SW120 (in words): unable to compete off SW120

## COc1ccc(C)cc1NC(=O)OC1C[C@H]2CCC[C@@H](C1)N2CCCCCCN (stereo partly drawn) [SV119]
[6]; SV119 alone, 24 hours, also p70 S6 kinase (data not shown)
  activation status of the two central kinases (Akt and p70 S6 kinase): incapable of altering the activation status of these two central kinases
[3]
  tumor growth, CFPAC xenograft (in words): somewhat reduced tumor growth rate
